This passage reports IC50 and Activity results from ChEMBL document CHEMBL5223110, “Novel allosteric glutaminase 1 inhibitors with macrocyclic structure activity relationship analysis” (Bioorg Med Chem Lett, 2022).

The target in test [1] is T1, Glutaminase kidney isoform, mitochondrial (Homo sapiens, UniProt O94925).
T1 sequence (O94925 whole entry): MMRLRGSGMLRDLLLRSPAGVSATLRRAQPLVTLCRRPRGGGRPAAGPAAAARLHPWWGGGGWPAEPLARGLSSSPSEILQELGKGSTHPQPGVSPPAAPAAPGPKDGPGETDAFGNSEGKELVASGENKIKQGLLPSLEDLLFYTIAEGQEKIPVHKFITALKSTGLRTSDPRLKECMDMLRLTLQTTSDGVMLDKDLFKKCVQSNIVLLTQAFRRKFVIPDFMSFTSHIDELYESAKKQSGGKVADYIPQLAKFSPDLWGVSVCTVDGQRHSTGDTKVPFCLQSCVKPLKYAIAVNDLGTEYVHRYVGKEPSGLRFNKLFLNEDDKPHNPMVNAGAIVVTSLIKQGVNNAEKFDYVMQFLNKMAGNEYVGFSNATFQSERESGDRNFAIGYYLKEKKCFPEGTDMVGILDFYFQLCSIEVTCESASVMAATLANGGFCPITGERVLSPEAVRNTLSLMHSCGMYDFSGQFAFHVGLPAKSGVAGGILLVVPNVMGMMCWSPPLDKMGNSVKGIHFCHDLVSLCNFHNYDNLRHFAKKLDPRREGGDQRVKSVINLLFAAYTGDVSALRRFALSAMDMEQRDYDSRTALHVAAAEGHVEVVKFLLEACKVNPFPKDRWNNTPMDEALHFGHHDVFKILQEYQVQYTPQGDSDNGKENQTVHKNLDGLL
Put plainly: Inhibition of GLS1 (unknown origin).

For another test, the system named is LR. Put plainly: (§1) Antiproliferative activity against human LR cells incubated for 72 hrs by Celltiter-Glo assay. It is filed as functional, cell-based. An outline of the steps:
(§2)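 Cells treated with 0, 0.01, 0.03, 0.1, 0.3 and 1 μM of compound for 72 h. Viability read by CellTiter-Glo luminescence. IC50 taken from the dose–response curves. LR cells are LDK378-resistant. A549 and H460 carry co-occurring KRAS and KEAP1 mutations, and H358 carries a KRAS mutation only.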

For a further test, the system named is NCI-H358. Put plainly: Antiproliferative activity against human NCI-H358 cells incubated for 72 hrs by Celltiter-Glo assay. Type of test: functional, cell-based. The settings on record: NCI-H358, 72 h. An outline of the steps:
as §2
In general terms: Cellular ATP, detected with luciferase, serves as a proxy for viable cell number.

For another test, the system named is NCI-H460. Put plainly: Antiproliferative activity against human NCI-H460 cells incubated for 72 hrs by Celltiter-Glo assay. Type of test: functional, cell-based. The note with it: NCI-H460, 72 h. An outline of the steps: as §2
The next test deals with A549. In words: Antiproliferative activity against human A549 cells incubated for 72 hrs by Celltiter-Glo assay. Type of test: functional, cell-based. The note with it: A549, 72 h. Summed up:
as §2

The nature of test [2]: as §1. Type of test: functional, cell-based. An outline of the steps: as §2

In the case of `O=C1Cc2cccc(c2)OCCCCCOc2cccc(c2)CC(=O)Nc2nnc(s2)CCCCc2ccc(nn2)N1`, half-maximal inhibition in test [1] (IC50) required 1000 nM. In other words, the single-digit micromolar range.
As to `O=C1Cc2cccc(c2)OCCOCCOc2cccc(c2)CC(=O)Nc2ccc(nn2)CCCCc2ccc(nn2)N1`, the midpoint of inhibition in test [1], the IC50, lay at 430 nM. Besides, the Activity result with LR was “Dose-Dependent Effect”.
For `O=C1Cc2cccc(c2)OCCOCCOc2cccc(c2)CC(=O)Nc2nnc(s2)CCCCc2ccc(nn2)N1` the same measures were 400 nM and “Dose-Dependent Effect”.
For `O=C1Cc2cccc(c2)OCCOc2cccc(c2)CC(=O)Nc2ccc(nn2)CCCCc2ccc(nn2)N1` the same measures were 180 nM and “Dose-Dependent Effect”.
For `O=C(Cc1cccc(OC(F)(F)F)c1)Nc1ccc(CCCCc2nnc(NC(=O)Cc3ccccn3)s2)nn1`, the IC50 – broadly, the concentration that gives 50% inhibition – was > 1000 nM with NCI-H358, 36 nM with NCI-H460, 26 nM in the test with A549 and < 100 nM in test [2]. The Activity entry in the test on LR was “Dose-Dependent Effect”.
Take `O=C1Cc2cccc(c2)OCCCOCCCOc2cccc(c2)CC(=O)Nc2ccc(nn2)CCCCc2ccc(nn2)N1`: the IC50 with NCI-H358 was > 1000 nM; in the test with NCI-H460, 88 nM; in test [1] it was 310 nM; in the test with A549 it was 95 nM; in test [2], < 100 nM. The Activity result in the test with LR was “Dose-Dependent Effect”.
Regarding `O=C1Cc2cccc(c2)OCCOCCOc2cccc(c2)CC(=O)NC2=NN=C(CCCCCC3=NN=C(N1)S3)S2`, the IC50 in test [1] is 10000 nM.
The same measure, in the same setting: then `O=C1Cc2ccc(cc2)OCCOCCOCCOc2cccc(c2)CC(=O)Nc2nnc(s2)CCCCc2nnc(s2)N1`, with 3000 nM.
Still for that read-out and setting: for `O=C1Cc2cccc(c2)OCCOc2cccc(c2)CC(=O)NC2=NN=C(CCCCC3=NN=C(N1)S3)S2` the value was 980 nM; for `O=C1Cc2cccc(c2)OCCOCCOCCOCCOc2cccc(c2)CC(=O)NC2=NN=C(CCCCC3=NN=C(N1)S3)S2`, 4000 nM.
Same read-out and setting: then `O=C1Cc2cccc(c2)OCCOCCOc2cccc(c2)CC(=O)NC2=NN=C(CCCC3=NN=C(N1)S3)S2`, with 4000 nM.
On to `O=C1Cc2cccc(c2)OCCCOCCCOc2cccc(c2)CC(=O)Nc2nnc(s2)CCCCc2ccc(nn2)N1`, for which inhibition in test [1] was half-maximal at 800 nM (IC50).
The same measure, in the same setting: for `O=C1Cc2cccc(c2)OCCCCCCCOc2cccc(c2)CC(=O)Nc2nnc(s2)CCCCc2ccc(nn2)N1` the value was 3000 nM.
Same read-out and setting: then `O=C1Cc2cccc(c2)OCCOCCOc2cccc(c2)CC(=O)NC2=NN=C(CCCCC3=NN=C(N1)S3)S2`, with 2000 nM.
